Experiments:
Type in all cases: functional
SF-268 = assay: Growth inhibition of human SF268 cells after 48 hrs by sulforhodamine B assay; conditions: SF-268, 48 h; for CC50: read-out: LC50 (the source's name)
Method in brief: (§1)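 NCI five-dose screen on the full 60-cell-line panel. Cells were given 10-fold dilutions from 10^-4 to 10^-8 M with continuous 48 h exposure, and growth was read by SRB staining. Percent growth was taken from time-zero, control and treated absorbances. GI50, TGI and LC50 were then derived, the GI50 being the concentration that gives a 50% lower net protein increase than control.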

SNB-75 = assay: Growth inhibition of human SNB75 cells after 48 hrs by sulforhodamine B assay; conditions: SNB-75, 48 h; for CC50: read-out: LC50 (the source's name)
Method in brief: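 NCI 60-cell panel, five concentrations (10-fold dilutions, 0.01–100 µM), 48 h continuous exposure; SRB protein stain read spectrophotometrically. Percent growth from time-zero, untreated-control and treated absorbances. GI50 is the concentration giving 50% lower net protein increase than control. Values beyond the tested range are reported as more or less than the highest or lowest concentration.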

SK-OV-3 = assay: Growth inhibition of human SKOV3 cells assessed as cell growth at 10^-5 M after 48 hrs by sulforhodamine B assay; conditions: SK-OV-3, 48 h, read-out: Activity
Method in brief: (§2)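 NCI 60-cell-line primary one-dose screen. Cells were exposed to a single 10^-5 M concentration for 48 h. The end point was sulforhodamine B protein staining, read spectrophotometrically. Results are reported as percent growth of treated cells relative to untreated control cells.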

HCT-15 = assay: Growth inhibition of human HCT15 cells assessed as cell growth at 10^-5 M after 48 hrs by sulforhodamine B assay; conditions: HCT-15, 48 h, read-out: Activity
Method in brief: (§3)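 NCI 60-cell-line primary screen. Single concentration of 10^-5 M, 48 h incubation. End point by sulforhodamine B protein staining read spectrophotometrically. Reported as percent growth of treated cells relative to untreated control cells.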

SK-MEL-28 = assay: Growth inhibition of human SK-MEL-28 cells after 48 hrs by sulforhodamine B assay; conditions: SK-MEL-28, 48 h; for CC50: read-out: LC50 (the source's name); method in brief: as §1
HT-29 = assay: Growth inhibition of human HT-29 cells after 48 hrs by sulforhodamine B assay; conditions: HT-29, 48 h; for CC50: read-out: LC50 (the source's name)
Method in brief: (§4)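 NCI 60-panel five-dose test at 10-fold dilutions, 10^-4 to 10^-8 M, with 48 h continuous exposure and SRB protein read-out. Percent growth derived from time-zero, untreated-control and treated absorbances. GI50 is the concentration where [(Ti-Tz)/(C-Tz)]×100 = 50. TGI is taken at Ti = Tz. LC50 is taken at [(Ti-Tz)/Tz]×100 = -50.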

PC-3 = assay: Growth inhibition of human PC3 cells assessed as cell growth at 10^-5 M after 48 hrs by sulforhodamine B assay; conditions: PC-3, 48 h, read-out: Activity; method in brief: as §2
786-0 = assay: Growth inhibition of human 786-0 cells assessed as cell growth at 10^-5 M after 48 hrs by sulforhodamine B assay; conditions: 786-0, 48 h, read-out: Activity; method in brief: as §3
HOP-92 = assay: Growth inhibition of human HOP92 cells after 48 hrs by sulforhodamine B assay; conditions: HOP-92, 48 h; method in brief: as §4

## COc1cc(/C=C/C(=O)c2ccc(NC(=O)CN3CCN(c4cc5c(cc4F)c(=O)c(C(=O)O)cn5C4CC4)CC3)cc2)cc(OC)c1OC
SF-268
  GI50: 1.06 µM
  TGI: 61.2 µM
  CC50: > 100 µM
SNB-75
  GI50: 5.75 µM
  TGI: > 100 µM
  CC50: > 100 µM
SK-OV-3
  growth at 10 µM: 33.3%
HCT-15
  growth at 10 µM: 18.2%
SK-MEL-28
  GI50: 1.1 µM
  TGI: 17 µM
  CC50: 98.2 µM
HT-29
  GI50: 0.23 µM
  TGI: 0.63 µM
  CC50: 9.13 µM
PC-3
  growth at 10 µM: 21.5%
786-0
  growth at 10 µM: -67.8%

## O=C(CN1CCN(c2cc3c(cc2F)c(=O)c(C(=O)O)cn3C2CC2)CC1)Nc1ccc(C(=O)/C=C/c2ccccc2)cc1
SF-268
  GI50: 4.13 µM
  TGI: > 100 µM
  CC50: > 100 µM
SNB-75
  GI50: 3.22 µM
  TGI: > 100 µM
  CC50: > 100 µM
SK-OV-3
  growth at 10 µM: 93.6%
HCT-15
  growth at 10 µM: 56.8%
HOP-92
  GI50: 0.43 µM
  TGI: 3.82 µM
HOP-92; read-out: LC50 (the source's name)
  CC50: > 100 µM
SK-MEL-28
  GI50: 18.8 µM
  TGI: > 100 µM
  CC50: > 100 µM
HT-29
  GI50: 2.99 µM
  TGI: 10.3 µM
  CC50: > 100 µM
PC-3
  growth at 10 µM: 55.2%
786-0
  growth at 10 µM: 23.2%
